Experimental data as given in ChEMBL document CHEMBL1817558, “Design, synthesis and antimicrobial activity of chiral 2-(substituted-hydroxyl)-3-(benzo[d]oxazol-5-yl)propanoic acid derivatives” (2011).
Values after ≈ are worked out from the molar mass of the structure shown.

Assays:
Format in all cases: functional
Escherichia coli = experiment: Antibacterial activity against Escherichia coli ATCC 11303 after 24 hrs by NCCLS M7-A6 broth dilution method; details: ATCC 11303, 24 h
In short: (§1)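 Broth microdilution MIC per NCCLS. The 4 mg/mL DMSO stock was diluted in Mueller-Hinton broth with inoculum at 10^5 CFU/mL. Twofold serial dilutions gave final concentrations of 200 to 0.39 µg/mL. Incubation was 24 h at 37 °C, and cultures were streaked on plates to check clarity. MIC was the lowest concentration giving a clear well. Controls were medium-only and DMSO-only inoculated broth.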

Staphylococcus aureus [1] = experiment: Antibacterial activity against Staphylococcus aureus ATCC 10832 after 24 hrs by NCCLS M7-A6 broth dilution method; details: ATCC 10832, 24 h
In short: (§2)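 96-well microtitre broth dilution in Mueller-Hinton broth, inoculum 10^5 CFU/mL. Compounds dissolved in DMSO at 4 mg/mL, then twofold serial dilution giving final 200 down to 0.39 µg/mL. Incubated 24 h at 37 °C. Cultures streaked on plates to check clarity; MIC taken as lowest concentration leaving the well clear. DMSO-only solvent control run at matching dilutions.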

Staphylococcus aureus [2] = experiment: Antibacterial activity against methicillin-resistant Staphylococcus aureus ATCC 700699 after 24 hrs by NCCLS M7-A6 broth dilution method; details: ATCC 700699, 24 h; in short: as §2
Bacillus subtilis = experiment: Antibacterial activity against Bacillus subtilis ATCC 33712 after 24 hrs by NCCLS M7-A6 broth dilution method; details: ATCC 33712, 24 h; in short: as §1
Candida albicans = experiment: microbe, parasite or virus in culture; details: ATCC 10231, 24 h

Row | Structure (SMILES) | MIC (Escherichia coli) [µg/mL] | MIC (Staphylococcus aureus [1]) [µg/mL] | MIC (Staphylococcus aureus [2]) [µg/mL] | MIC (Bacillus subtilis) [µg/mL] | MIC (Candida albicans) [µg/mL]
1 | Cc1oc(-c2ccccc2)nc1CCCc1nc2cc(C[C@H](Oc3ccc(Cl)cc3)C(=O)O)ccc2o1 | 25 (≈ 48.4 µM) | 6.25 (≈ 12.1 µM) | 6.25 (≈ 12.1 µM) | 12.5 (≈ 24.2 µM) | > 200
2 | Cc1oc(-c2ccccc2)nc1CCCc1nc2cc(C[C@H](Oc3ccccc3)C(=O)O)ccc2o1 | 100 (≈ 207 µM) | 25 (≈ 51.8 µM) | 25 (≈ 51.8 µM) | 25 (≈ 51.8 µM) | > 200
3 | Cc1oc(-c2ccccc2)nc1CCCc1nc2cc(C[C@H](Oc3cccnc3)C(=O)O)ccc2o1 | > 200 | 200 (≈ 414 µM) | 200 (≈ 414 µM) | > 200 | > 200
4 | Cc1oc(-c2ccccc2)nc1CCCc1nc2cc(C[C@H](Oc3cccc4ncccc34)C(=O)O)ccc2o1 | 200 (≈ 375 µM) | 25 (≈ 46.9 µM) | 25 (≈ 46.9 µM) | 50 (≈ 93.7 µM) | > 200
5 | Cc1oc(-c2ccccc2)nc1CCCc1nc2cc(C[C@H](Oc3ccc(F)cc3)C(=O)O)ccc2o1 | 50 (≈ 99.9 µM) | 12.5 (≈ 25 µM) | 12.5 (≈ 25 µM) | 25 (≈ 49.9 µM) | > 200
6 | Cc1oc(-c2ccccc2)nc1CCCc1nc2cc(C[C@H](Oc3cccc(F)c3)C(=O)O)ccc2o1 | 50 (≈ 99.9 µM) | 12.5 (≈ 25 µM) | 12.5 (≈ 25 µM) | 25 (≈ 49.9 µM) | > 200
7 | Cc1oc(-c2ccccc2)nc1CCCc1nc2cc(C[C@H](Oc3cc(F)c(F)c(F)c3)C(=O)O)ccc2o1 | 25 (≈ 46.6 µM) | 12.5 (≈ 23.3 µM) | 6.25 (≈ 11.6 µM) | 6.25 (≈ 11.6 µM) | > 200
8 | Cc1oc(-c2ccccc2)nc1CCCc1nc2cc(C[C@H](Oc3ccc(Br)cc3)C(=O)O)ccc2o1 | 12.5 (≈ 22.3 µM) | 3.12 (≈ 5.56 µM) | 3.12 (≈ 5.56 µM) | 6.25 (≈ 11.1 µM) | > 200
9 | Cc1oc(-c2ccccc2)nc1CCCc1nc2cc(C[C@H](Oc3ccccc3Br)C(=O)O)ccc2o1 | 50 (≈ 89.1 µM) | 25 (≈ 44.5 µM) | 25 (≈ 44.5 µM) | 50 (≈ 89.1 µM) | > 200
10 | Cc1oc(-c2ccccc2)nc1CCCc1nc2cc(C[C@H](Oc3ccc(Cl)cc3Cl)C(=O)O)ccc2o1 | 6.25 (≈ 11.3 µM) | 3.12 (≈ 5.66 µM) | 1.56 (≈ 2.83 µM) | 3.12 (≈ 5.66 µM) | > 200
11 | Cc1oc(-c2ccccc2)nc1CCCc1nc2cc(C[C@H](Oc3cccc(I)c3)C(=O)O)ccc2o1 | 25 (≈ 41.1 µM) | 3.12 (≈ 5.13 µM) | 1.56 (≈ 2.56 µM) | 12.5 (≈ 20.5 µM) | > 200
12 | Cc1oc(-c2ccccc2)nc1CCCc1nc2cc(C[C@H](Oc3ccc(I)cc3)C(=O)O)ccc2o1 | 12.5 (≈ 20.5 µM) | 1.56 (≈ 2.56 µM) | 1.56 (≈ 2.56 µM) | 6.25 (≈ 10.3 µM) | > 200
13 | Cc1oc(-c2ccccc2)nc1CCCc1nc2cc(C[C@H](Oc3ccc(C(F)(F)F)cc3)C(=O)O)ccc2o1 | 12.5 (≈ 22.7 µM) | 1.56 (≈ 2.83 µM) | 1.56 (≈ 2.83 µM) | 6.25 (≈ 11.4 µM) | > 200
14 | Cc1oc(-c2ccccc2)nc1CCCc1nc2cc(C[C@H](Oc3ccc(C#N)cc3)C(=O)O)ccc2o1 | 200 (≈ 394 µM) | 50 (≈ 98.5 µM) | 50 (≈ 98.5 µM) | 50 (≈ 98.5 µM) | > 200
15 | CC(=O)c1ccc(O[C@@H](Cc2ccc3oc(CCCc4nc(-c5ccccc5)oc4C)nc3c2)C(=O)O)cc1 | > 200 | 100 (≈ 191 µM) | 100 (≈ 191 µM) | > 200 | > 200
16 | Cc1ccc(O[C@@H](Cc2ccc3oc(CCCc4nc(-c5ccccc5)oc4C)nc3c2)C(=O)O)cc1 | 50 (≈ 101 µM) | 25 (≈ 50.3 µM) | 12.5 (≈ 25.2 µM) | 50 (≈ 101 µM) | > 200
